Test results taken from ChEMBL document CHEMBL4152188, “Design, synthesis and biological evaluation of C(4) substituted monobactams as antibacterial agents against multidrug-resistant Gram-negative bacteria” (Eur J Med Chem, 2018).
In brackets after ≈: the same amount, converted by molar mass.

Key:
Assay type in all cases: functional
Escherichia coli [1] = experiment: Antibacterial activity against extended-spectrum beta-lactamase producing Escherichia coli isolate 212648 after 18 hrs by CLSI broth microdilution method; conditions: isolate 212648, 18 h
Escherichia coli [2] = experiment: Selectivity index, ratio of MIC for against extended-spectrum beta-lactamase producing Escherichia coli isolate 208687 to MIC for extended-spectrum beta-lactamase producing Escherichia coli isolate 208687 in presence of BPL
Escherichia coli [3] = experiment: Antibacterial activity against Escherichia coli isolate 210737 after 18 hrs by CLSI broth microdilution method; conditions: isolate 210737, 18 h
Escherichia coli [4] = experiment: Antibacterial activity against extended-spectrum beta-lactamase producing Escherichia coli isolate 208687 after 18 hrs by CLSI broth microdilution method; conditions: isolate 208687, 18 h
Escherichia coli [5] = experiment: Antibacterial activity against extended-spectrum beta-lactamase producing Escherichia coli isolate 208687 after 18 hrs in presence of BPL by CLSI broth microdilution method; conditions: isolate 208687, 18 h
How it was run: (§1)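 CLSI broth microdilution against clinical isolates (ESBL E. coli, KPC-2 MDR K. pneumoniae, IMP-4 MDR P. aeruginosa; five per species). Iron limitation: Mueller-Hinton broth supplemented with 16 mg/liter 2,2'-bipyridyl to complex iron and induce iron uptake systems. Read-out: MIC.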

Escherichia coli [6] = experiment: Antibacterial activity against Escherichia coli isolate 210737 after 18 hrs in presence of BPL by CLSI broth microdilution method; conditions: isolate 210737, 18 h; how it was run: as §1
Escherichia coli [7] = experiment: Selectivity index, ratio of MIC for against Escherichia coli isolate 210737 to MIC for Escherichia coli isolate 210737 in presence of BPL
Escherichia coli [8] = experiment: Antibacterial activity against extended-spectrum beta-lactamase producing Escherichia coli isolate 212648 after 18 hrs in presence of BPL by CLSI broth microdilution method; conditions: isolate 212648, 18 h; how it was run: as §1
Escherichia coli [9] = experiment: Selectivity index, ratio of MIC for against extended-spectrum beta-lactamase producing Escherichia coli isolate 212648 to MIC for extended-spectrum beta-lactamase producing Escherichia coli isolate 212648 in presence of BPL
Escherichia coli [10] = experiment: Antibacterial activity against extended-spectrum beta-lactamase producing Escherichia coli isolate 209285 after 18 hrs by CLSI broth microdilution method; conditions: isolate 209285, 18 h
Escherichia coli [11] = experiment: Antibacterial activity against extended-spectrum beta-lactamase producing Escherichia coli isolate 209285 after 18 hrs in presence of BPL by CLSI broth microdilution method; conditions: isolate 209285, 18 h; how it was run: as §1
Escherichia coli [12] = experiment: Selectivity index, ratio of MIC for against extended-spectrum beta-lactamase producing Escherichia coli isolate 209285 to MIC for extended-spectrum beta-lactamase producing Escherichia coli isolate 209285 in presence of BPL
Escherichia coli [13] = experiment: Antibacterial activity against extended-spectrum beta-lactamase producing Escherichia coli isolate 106342 after 18 hrs by CLSI broth microdilution method; conditions: isolate 106342, 18 h
Escherichia coli [14] = experiment: Antibacterial activity against extended-spectrum beta-lactamase producing Escherichia coli isolate 106342 after 18 hrs in presence of BPL by CLSI broth microdilution method; conditions: isolate 106342, 18 h; how it was run: as §1
Escherichia coli [15] = experiment: Selectivity index, ratio of MIC for against extended-spectrum beta-lactamase producing Escherichia coli isolate 106342 to MIC for extended-spectrum beta-lactamase producing Escherichia coli isolate 106342 in presence of BPL
Klebsiella pneumoniae [16] = experiment: Antibacterial activity against KPC-2 producing Klebsiella pneumoniae isolate 212423 after 18 hrs by CLSI broth microdilution method; conditions: isolate 212423, 18 h
Klebsiella pneumoniae [17] = experiment: Antibacterial activity against KPC-2 producing Klebsiella pneumoniae isolate 212423 after 18 hrs in presence of BPL by CLSI broth microdilution method; conditions: isolate 212423, 18 h; how it was run: as §1
Klebsiella pneumoniae [18] = experiment: Selectivity index, ratio of MIC for against KPC-2 producing Klebsiella pneumoniae isolate 212423 to MIC for against KPC-2 producing Klebsiella pneumoniae isolate 212423 in presence of BPL
Klebsiella pneumoniae [19] = experiment: Antibacterial activity against KPC-2 producing Klebsiella pneumoniae isolate 209632 after 18 hrs by CLSI broth microdilution method; conditions: isolate 209632, 18 h
Klebsiella pneumoniae [20] = experiment: Antibacterial activity against KPC-2 producing Klebsiella pneumoniae isolate 209632 after 18 hrs in presence of BPL by CLSI broth microdilution method; conditions: isolate 209632, 18 h; how it was run: as §1
Klebsiella pneumoniae [21] = experiment: Selectivity index, ratio of MIC for against KPC-2 producing Klebsiella pneumoniae isolate 209632 to MIC for against KPC-2 producing Klebsiella pneumoniae isolate 209632 in presence of BPL
Klebsiella pneumoniae [22] = experiment: Antibacterial activity against KPC-2 producing Klebsiella pneumoniae isolate 209735 after 18 hrs by CLSI broth microdilution method; conditions: isolate 209735, 18 h
Klebsiella pneumoniae [23] = experiment: Antibacterial activity against KPC-2 producing Klebsiella pneumoniae isolate 209735 after 18 hrs in presence of BPL by CLSI broth microdilution method; conditions: isolate 209735, 18 h; how it was run: as §1
Klebsiella pneumoniae [24] = experiment: Selectivity index, ratio of MIC for against KPC-2 producing Klebsiella pneumoniae isolate 209735 to MIC for against KPC-2 producing Klebsiella pneumoniae isolate 209735 in presence of BPL
Klebsiella pneumoniae [25] = experiment: Antibacterial activity against KPC-2 producing Klebsiella pneumoniae isolate 212232 after 18 hrs by CLSI broth microdilution method; conditions: isolate 212232, 18 h
Klebsiella pneumoniae [26] = experiment: Antibacterial activity against KPC-2 producing Klebsiella pneumoniae isolate 212232 after 18 hrs in presence of BPL by CLSI broth microdilution method; conditions: isolate 212232, 18 h; how it was run: as §1
Klebsiella pneumoniae [27] = experiment: Selectivity index, ratio of MIC for against KPC-2 producing Klebsiella pneumoniae isolate 212232 to MIC for against KPC-2 producing Klebsiella pneumoniae isolate 212232 in presence of BPL
Klebsiella pneumoniae [28] = experiment: Antibacterial activity against KPC-2 producing Klebsiella pneumoniae isolate 212229 after 18 hrs by CLSI broth microdilution method; conditions: isolate 212229, 18 h
Klebsiella pneumoniae [29] = experiment: Antibacterial activity against KPC-2 producing Klebsiella pneumoniae isolate 212229 after 18 hrs in presence of BPL by CLSI broth microdilution method; conditions: isolate 212229, 18 h; how it was run: as §1
Klebsiella pneumoniae [30] = experiment: Selectivity index, ratio of MIC for against KPC-2 producing Klebsiella pneumoniae isolate 212229 to MIC for against KPC-2 producing Klebsiella pneumoniae isolate 212229 in presence of BPL
Pseudomonas aeruginosa [31] = experiment: Antibacterial activity against IMP-4 producing Pseudomonas aeruginosa isolate 212886 after 18 hrs by CLSI broth microdilution method; conditions: isolate 212886, 18 h
Pseudomonas aeruginosa [32] = experiment: Antibacterial activity against IMP-4 producing Pseudomonas aeruginosa isolate 212886 after 18 hrs in presence of BPL by CLSI broth microdilution method; conditions: isolate 212886, 18 h; how it was run: as §1
Pseudomonas aeruginosa [33] = experiment: Selectivity index, ratio of MIC for against IMP-4 producing Pseudomonas aeruginosa isolate 212886 to MIC for against IMP-4 producing Pseudomonas aeruginosa isolate 212886 in presence of BPL
Pseudomonas aeruginosa [34] = experiment: Antibacterial activity against IMP-4 producing Pseudomonas aeruginosa isolate 209471 after 18 hrs by CLSI broth microdilution method; conditions: isolate 209471, 18 h
Pseudomonas aeruginosa [35] = experiment: Antibacterial activity against IMP-4 producing Pseudomonas aeruginosa isolate 209471 after 18 hrs in presence of BPL by CLSI broth microdilution method; conditions: isolate 209471, 18 h; how it was run: as §1
Pseudomonas aeruginosa [36] = experiment: Selectivity index, ratio of MIC for against IMP-4 producing Pseudomonas aeruginosa isolate 209471 to MIC for against IMP-4 producing Pseudomonas aeruginosa isolate 209471 in presence of BPL
Pseudomonas aeruginosa [37] = experiment: Antibacterial activity against IMP-4 producing Pseudomonas aeruginosa isolate 208247 after 18 hrs by CLSI broth microdilution method; conditions: isolate 208247, 18 h
Pseudomonas aeruginosa [38] = experiment: Antibacterial activity against IMP-4 producing Pseudomonas aeruginosa isolate 208247 after 18 hrs in presence of BPL by CLSI broth microdilution method; conditions: isolate 208247, 18 h; how it was run: as §1
Pseudomonas aeruginosa [39] = experiment: Selectivity index, ratio of MIC for against IMP-4 producing Pseudomonas aeruginosa isolate 208247 to MIC for against IMP-4 producing Pseudomonas aeruginosa isolate 208247 in presence of BPL
Pseudomonas aeruginosa [40] = experiment: Antibacterial activity against IMP-4 producing Pseudomonas aeruginosa isolate 209321 after 18 hrs by CLSI broth microdilution method; conditions: isolate 209321, 18 h
Pseudomonas aeruginosa [41] = experiment: Antibacterial activity against IMP-4 producing Pseudomonas aeruginosa isolate 209321 after 18 hrs in presence of BPL by CLSI broth microdilution method; conditions: isolate 209321, 18 h; how it was run: as §1
Pseudomonas aeruginosa [42] = experiment: Selectivity index, ratio of MIC for against IMP-4 producing Pseudomonas aeruginosa isolate 209321 to MIC for against IMP-4 producing Pseudomonas aeruginosa isolate 209321 in presence of BPL
Pseudomonas aeruginosa [43] = experiment: Antibacterial activity against IMP-4 producing Pseudomonas aeruginosa isolate 207272 after 18 hrs by CLSI broth microdilution method; conditions: isolate 207272, 18 h
Pseudomonas aeruginosa [44] = experiment: Antibacterial activity against IMP-4 producing Pseudomonas aeruginosa isolate 207272 after 18 hrs in presence of BPL by CLSI broth microdilution method; conditions: isolate 207272, 18 h; how it was run: as §1
Pseudomonas aeruginosa [45] = experiment: Selectivity index, ratio of MIC for against IMP-4 producing Pseudomonas aeruginosa isolate 207272 to MIC for against IMP-4 producing Pseudomonas aeruginosa isolate 207272 in presence of BPL

MIC (Escherichia coli [1]): 1 µg/mL (≈ 1.7 µM) | MIC (Escherichia coli [3]): 0.5 µg/mL (≈ 0.85 µM) | MIC (Escherichia coli [4]): 1 µg/mL (≈ 1.7 µM) | MIC (Escherichia coli [5]): 0.25 µg/mL | MIC (Escherichia coli [6]): 0.5 µg/mL | MIC (Escherichia coli [8]): 0.5 µg/mL | MIC (Escherichia coli [10]): 1 µg/mL (≈ 1.7 µM) | MIC (Escherichia coli [11]): 0.5 µg/mL | MIC (Escherichia coli [13]): 1 µg/mL (≈ 1.7 µM) | MIC (Escherichia coli [14]): 1 µg/mL | MIC (Klebsiella pneumoniae [16]): 2 µg/mL (≈ 3.4 µM) | MIC (Klebsiella pneumoniae [17]): 1 µg/mL | MIC (Klebsiella pneumoniae [19]): 2 µg/mL (≈ 3.4 µM) | MIC (Klebsiella pneumoniae [20]): 1 µg/mL | MIC (Klebsiella pneumoniae [22]): 2 µg/mL (≈ 3.4 µM) | MIC (Klebsiella pneumoniae [23]): 1 µg/mL | MIC (Klebsiella pneumoniae [25]): 8 µg/mL (≈ 13.6 µM) | MIC (Klebsiella pneumoniae [26]): 0.5 µg/mL | MIC (Klebsiella pneumoniae [28]): 2 µg/mL (≈ 3.4 µM) | MIC (Klebsiella pneumoniae [29]): 1 µg/mL | MIC (Pseudomonas aeruginosa [31]): > 64 µg/mL | MIC (Pseudomonas aeruginosa [32]): 16 µg/mL | MIC (Pseudomonas aeruginosa [34]): 64 µg/mL (≈ 109 µM) | MIC (Pseudomonas aeruginosa [35]): 32 µg/mL | MIC (Pseudomonas aeruginosa [37]): 64 µg/mL (≈ 109 µM) | MIC (Pseudomonas aeruginosa [38]): 64 µg/mL | MIC (Pseudomonas aeruginosa [40]): 64 µg/mL (≈ 109 µM) | MIC (Pseudomonas aeruginosa [41]): 64 µg/mL | MIC (Pseudomonas aeruginosa [43]): > 64 µg/mL | MIC (Pseudomonas aeruginosa [44]): 64 µg/mL
Structure (SMILES): CC(=O)OC[C@@H]1[C@H](NC(=O)/C(=N\OC(c2cc(=O)c(O)cn2O)C(C)C)c2csc(N)n2)C(=O)N1S(=O)(=O)O (stereo not given in full)
Selectivity Index (Escherichia coli [2]): 4 | Selectivity Index (Escherichia coli [7]): 1 | Selectivity Index (Escherichia coli [9]): 2 | Selectivity Index (Escherichia coli [12]): 2 | Selectivity Index (Escherichia coli [15]): 1 | Selectivity Index (Klebsiella pneumoniae [18]): 2 | Selectivity Index (Klebsiella pneumoniae [21]): 2 | Selectivity Index (Klebsiella pneumoniae [24]): 2 | Selectivity Index (Klebsiella pneumoniae [27]): 16 | Selectivity Index (Klebsiella pneumoniae [30]): 2 | Selectivity Index (Pseudomonas aeruginosa [33]): >4 | Selectivity Index (Pseudomonas aeruginosa [36]): 2 | Selectivity Index (Pseudomonas aeruginosa [39]): 1 | Selectivity Index (Pseudomonas aeruginosa [42]): 1 | Selectivity Index (Pseudomonas aeruginosa [45]): >1
